{"source": "paper PMC10041999", "about": "(Journal of chemical information and modeling, 2022)", "target": "T1, VapC1 (Haemophilus influenzae, UniProt Q4QNL7)", "T1 sequence (Q4QNL7 1-134)": "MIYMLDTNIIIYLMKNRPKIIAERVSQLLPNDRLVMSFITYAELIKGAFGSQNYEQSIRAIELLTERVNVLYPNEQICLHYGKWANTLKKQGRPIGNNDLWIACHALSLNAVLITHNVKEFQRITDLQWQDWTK", "test": "Biochemical VapC1 ribonuclease activity assay", "set-up": "species or system nontypeable Haemophilus influenzae", "how_it_was_run": "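Purified VapC1 (296 nM final) was preincubated with test compound, aurintricarboxylic acid positive control or DMSO for 30 min at room temperature in 1X RNaseAlert reaction buffer. Custom RNA substrate (5' Cy5, 3' Iowa Black RQ quencher; 100 nM final) was then added. Fluorescence (Ex 618, Em 671 nm) was read immediately and at 75 min. Activity was taken as the change between readings. Concentration-response used eleven concentrations.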", "data": [{"smiles": "Clc1ccc(C(c2ccc(Cl)cc2)n2cc[n+](C[C@@H](OCc3ccc(Cl)cc3Cl)c3ccc(Cl)cc3Cl)c2)cc1", "note": "[NCGC00015233]", "values": [{"measurement": "VapC1 inhibitor (result in words)", "value": "confirmed VapC1 inhibtors"}]}]}
